MrgX1 ag = human MrgX1 receptor agonism, primary screen; MrgX1-HEK293 cells, Fluo-4 calcium fluorescence, agonist mode; stronger effect = higher value; B-score at 10 µM; actives 0.44% (n = 310,000); AID 588627; Q96LB2;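 active = calcium response B-score plate-corrected fluorescence ratio at least 3 library SD, with starting fluorescence B-score inside 5 SD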
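Assay system: stable human MrgX1 HEK293 cell line. Quantity: 15,000 cells per well. Schedule: cells plated overnight, dye loaded 0.5 h 37 °C, 0.5 h room temperature. Detection: Fluo-4 NW calcium-flux fluorescence, kinetic read. Read-out basis: peak-minus-minimum fluorescence over baseline, converted to B scores. Control set: positive and negative control wells on each plate.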
RGS4 act = RGS4 potentiation or activation; HEK293 M3R/inducible RGS4, carbachol calcium flux Fluo4; stronger effect = lower value; B-score at 10 µM; actives 0.92% (n = 310,000);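 active = B-score of the integrated calcium signal more than 4 SD below the library mean, with starting fluorescence not abnormally high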;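 note: negative B-score means reduced calcium response which marks RGS4 activation or potentiation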
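test system = M3R-expressing HEK293 line, RGS4 induced by doxycycline | probe or stimulus = carbachol at ECmax as muscarinic agonist stimulus | timing = dye loading 30 min 37 °C, buffer rest 30 min RT | signal = calcium dye Fluo4 fluorescence | evaluation = B score from integrated fluorescence ratio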
RGS4 inh = inhibitors of human RGS4; P49798; HEK293 M3R/RGS4 inducible, Fluo-4 calcium flux; stronger effect = higher value; triggered by carbachol at its EC20; B-score at 10 µM; actives 0.45% (n = 310,000); AID 463165;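 active = B-score, a plate-corrected calcium signal, over three deviations above library mean, with baseline fluorescence within five deviations of library mean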;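 note: RGS4 expression induced by doxycycline in cells with stable M3 receptor; B-score is computed from the integrated fluorescence ratio over baseline after carbachol; higher B-score means a larger calcium signal and so more RGS4 inhibition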
Target sequence (P49798 whole entry, looked up): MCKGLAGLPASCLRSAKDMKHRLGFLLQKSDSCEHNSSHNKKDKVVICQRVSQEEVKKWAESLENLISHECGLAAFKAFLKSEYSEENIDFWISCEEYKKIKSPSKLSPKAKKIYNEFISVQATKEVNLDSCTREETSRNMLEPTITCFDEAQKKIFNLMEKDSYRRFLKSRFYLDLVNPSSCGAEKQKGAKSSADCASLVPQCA
MrgX1 antag = blocks BAM8-22 activation of human MrgX1 receptor; Q96LB2; MRGX1-HEK293 calcium flux, Fluo-4, BAM8-22 antagonism; stronger effect = lower value; B-score at 10 µM; actives 1.3% (n = 310,000); AID 588676;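 active = calcium-response B-score plate-corrected more than 3 library SD below zero, starting fluorescence within 5 deviations, no agonist response on first addition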;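 note: peak minus trough fluorescence over baseline after final BAM8-22 challenge near maximal dose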
MrgX1 allo act = human MrgX1 positive allosteric modulation, primary screen | Q96LB2 | MrgX1-HEK293, Fluo-4 calcium flux, FDSS; stronger effect = higher value | B-score at 10 µM | actives 0.63% (n = 310,000) | AID 588675;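 active = plate-corrected calcium response at least 3 library SD above typical, normal starting fluorescence, not activating the receptor alone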;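 note: compound read alongside a low EC10 to EC30 dose of BAM8-22 agonist; peak minus trough fluorescence over baseline measured at the second addition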
An asterisk follows results filed as active; i = inactive; / = no result given. In the library only some 3.5% were active in any assay of this set; here they are far more common.

SMILES | MrgX1 ag | RGS4 act | RGS4 inh | MrgX1 antag | MrgX1 allo act
O=C(CCl)c1cc2c3c(c1)CC(=O)N3CCC2 | 27* | i | 17* | i | i
Nc1ncnc2c1ncn2[C@@H]1O[C@H](CO)[C@@H](O)[C@H]1O | 26* | i | i | i | i
Cc1[nH]n(-c2ccccc2)c(=O)c1/C=N/N1C(=O)c2ccc3c4c(ccc(c24)C1=O)CC3 | i | i | i | i | i
Cc1cc(C)nc(N/N=C/C2=C(N3CCOCC3)C(=C\c3ccc(Cl)cc3)/CC2)n1 | i | i | i | i | i
CCOc1ccc(Br)cc1/C(C)=N\NC1=NCCN1 | i | -7* | i | i | i
CNC[C@H](CC1CCCCC1)NC[C@H](Cc1ccccc1)NCCC12CC3CC(CC(C3)C1)C2 | i | -8.9* | i | -9.5* | 7.7*
CN(C)c1ccc(/C=C/C(=O)c2cc(Cl)ccc2O)cc1 | i | i | i | -6.8* | i
Cc1ccc(N2CC(C(=O)Nc3nnc(SCC(N)=O)s3)CC2=O)cc1 (centres undefined) | i | i | i | i | i
CCOc1ncccc1C(=O)NCCc1ccc(S(N)(=O)=O)cc1 | i | i | i | i | i
COc1cc(CN2CCNC(=O)C2CC(=O)N(C)CCN2CCOCC2)cc(OC)c1 (centres undefined) | / | i | i | / | /
Cc1ccc(-c2cc(C(=O)N3CCN(c4ncccn4)CC3)c3ccccc3n2)cc1 | i | i | i | i | i
Cn1c(=O)c2c(ncn2CC(=O)N/N=C/C=C/c2ccco2)n(C)c1=O | i | i | i | i | 18*
COc1ccc(S(=O)(=O)N2CCCC2CNC(=O)C(=O)NC2CCCCCC2)cc1 (centres undefined) | i | i | i | i | i
CCOc1ccc(CCNC(=O)COC(=O)CNS(=O)(=O)c2ccc(NC(C)=O)cc2)cc1OCC | i | i | i | i | i
CCOc1cc(CN2CCC(CO)(Cc3cccc(C(F)(F)F)c3)CC2)ccc1OC | i | i | i | i | i
COc1ccc(CNC(=O)CN(C(=O)CCC(=O)Nc2nccs2)c2ccc3c(c2)OCO3)cc1 | i | i | i | i | i
O=[N+]([O-])c1ccc(N/N=C/c2ccc[nH]2)cc1 | 27* | / | / | i | i
CCCOc1ccc(N2C(=O)CC(N(CCc3ccc(OC)cc3)C(=O)c3ccccc3)C2=O)cc1 (centres undefined) | i | i | i | -4.6* | i
CCC[n+]1c(C)sc2c(OC)ccc(OC)c21 | i | i | i | -5.5* | i
O=Cc1cc2ccccc2nc1SCCCF | i | i | i | -5.8* | i
O=C(COC(=O)c1ccc2ccccc2c1)Nc1ncc(C(F)(F)F)cc1Cl | i | i | i | i | i
Cc1ccc(-n2sc3ccccc3c2=O)cc1S(=O)(=O)N1CCCCC1 | i | i | i | i | i
CCOc1ccc(N(C(C)=O)c2nc(C)cc(C)c2C#N)cc1 | i | i | i | i | i
O=Cc1ccnc(-c2ccc(OC(=O)c3ccco3)cc2)n1 | 76* | i | i | i | i
CN(C)C(/C=C/Nc1ccc(C#N)cc1)=C(C#N)C#N | i | i | i | -5.2* | i
O=C(Oc1ccc(/C=N/O)cc1)c1ccccc1Cl | i | i | i | i | 16*
CCC(C)(C)NC(=O)CN(C(=O)CCC(=O)Nc1nccs1)c1ccc(C)cc1 | i | i | i | i | i
COc1ccc(CCNc2ccc(C(CC(N)=O)NC(=O)c3cc(OC)ccc3OC)cc2[N+](=O)[O-])cc1 (centres undefined) | i | i | i | -5* | i
CSc1cccc(CN2CCCC(C(=O)Nc3cccc(-n4cccn4)c3)C2)c1 (centres undefined) | i | -7.3* | i | i | i
CCN(CC)c1ccc(S(=O)(=O)N2CCOCC2)cc1NC(=O)COC(=O)/C=C/c1ccc(C)o1 | i | -9.6* | i | i | i

Screens as filed in PubChem BioAssay.
